Data: ChEMBL document CHEMBL4000223, “Evaluation of substituted ebselen derivatives as potential trypanocidal agents” (Bioorg Med Chem Lett, 2017)

Assays:
[1] = Inhibition of recombinant Trypanosoma brucei His6-tagged HK1 expressed in Escherichia coli M15(pREP) harboring pQE30 using glucose as substrate by spectrophotometric based glucose 6-phosphate dehydrogenase enzyme coupled assay
Trypanosoma brucei [2] = experiment: Inhibition of recombinant Trypanosoma brucei His6-tagged HK1 expressed in Escherichia coli M15(pREP) harboring pQE30 at 10 uM using glucose as substrate by spectrophotometric based glucose 6-phosphate dehydrogenase enzyme coupled assay
How it was run: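 Purified recombinant TbHK1 incubated with the compound at a single fixed screening concentration, after which enzyme activity was scored. Percent inhibition is recorded relative to uninhibited enzyme.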

Trypanosoma brucei [3] = experiment: Antitrypanosomal activity against Trypanosoma brucei 427 bloodstream forms at 10 uM after 72 hrs by CellTiter-Blue fluorescence assay; assay type: functional; conditions: Trypanosoma brucei, 427, 72 h
How it was run: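 Single-concentration growth screen of bloodstream-form cultures, run in triplicate. Percent inhibition was calculated against growth of parasites given DMSO vehicle on the same plate, which served as the negative control. EbS at the same concentration was included in each assay as a positive control.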

Trypanosoma brucei [4] = experiment: Antitrypanosomal activity against Trypanosoma brucei 427 bloodstream forms after 72 hrs by CellTiter-Blue fluorescence assay; assay type: functional; conditions: Trypanosoma brucei, 427, 72 h
How it was run: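 Bloodstream-form cultures were run as triplicate dose-response series to derive 50% effective concentrations. Compounds were taken to this stage only if they gave more than 50% growth inhibition in the single-concentration screen. DMSO vehicle served as the negative control, and EbS was included as a positive control in each assay.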

[5] = Inhibition of recombinant Trypanosoma brucei His6-tagged HK1 expressed in Escherichia coli M15(pREP) harboring pQE30 using glucose as substrate after 2 hrs by spectrophotometric based glucose 6-phosphate dehydrogenase enzyme coupled assay
Trypanosoma brucei [6] = experiment: Antitrypanosomal activity against Trypanosoma brucei bloodstream forms after 72 hrs by CellTiter-Blue fluorescence assay; assay type: functional
How it was run: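 Bloodstream-form T. brucei cultures assayed in triplicate, with DMSO vehicle as negative control and a reference ebselen analogue as positive control on each plate. Growth inhibition is calculated against the DMSO controls of the same plate. Compounds giving over 50% inhibition in the single-concentration screen went on to triplicate dose-response curves to derive 50% effective concentrations.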

[7] = Inhibition of recombinant Trypanosoma brucei HK1 expressed in Escherichia coli or yeast using glucose as substrate by spectrophotometric based glucose 6-phosphate dehydrogenase enzyme coupled assay

SMILES | IC50 [1] [µM] | inhibition (Trypanosoma brucei [2]) [%] | inhibition at 10 µM (Trypanosoma brucei [3]) [%] | EC50 (Trypanosoma brucei [4]) [µM] | IC50 [5] [µM] | EC50 (Trypanosoma brucei [6]) [µM] | IC50 [7] [µM]
COC(=O)c1cccc2c(=O)n(-c3ccccc3)[se]c12 | > 10 | 2.7 | 55.6 | 10 | – | – | –
O=C(O)Cn1sc2ccccc2c1=O | > 10 | 0.87 | 77.6 | 7.2 | – | – | –
COC(=O)Cn1sc2ccccc2c1=O | > 10 | 12.8 | 98.3 | 0.28 | – | – | –
O=C(O)c1cccc(-n2sc3ccccc3c2=O)c1 | > 10 | 0 | 15.8 | > 10 | – | – | –
O=C(O)c1ccc(-n2sc3ccccc3c2=O)cc1 | > 10 | 0 | 0 | > 10 | – | – | –
O=C(O)c1cccc(-n2[se]c3ccccc3c2=O)c1 | > 10 | 18.5 | 0 | > 10 | – | – | –
O=C(O)c1cccc2c(=O)n(-c3ccccc3)[se]c12 | > 10 | 0 | 0 | > 10 | – | – | –
COC(=O)c1cccc(-n2[se]c3ccccc3c2=O)c1 | > 10 | 0 | 18 | > 10 | – | – | –
CC(C)C[C@H](NC(=O)[C@H](CCCCN)NC(=O)[C@H](C)NC(=O)CCOCCOCCNC(=O)c1ccc(-n2sc3ccccc3c2=O)cc1)C(=O)O | > 10 | 0 | 35.4 | > 10 | – | – | –
O=C(O)c1cccc2c(=O)n(-c3ccccc3)sc12 | > 10 | 0 | 10.9 | > 10 | – | – | –
CC(C)C[C@@H](NC(=O)[C@@H](CCCCN)NC(=O)[C@@H](C)NC(=O)CNC(=O)CNC(=O)c1cccc(-n2[se]c3ccccc3c2=O)c1)C(=O)O | > 10 | 0 | 28.4 | > 10 | – | – | –
O=C(O)Cn1[se]c2ccccc2c1=O | > 10 | 0 | 0 | > 10 | – | – | –
O=C(O)c1ccc(-n2[se]c3ccccc3c2=O)cc1 | > 10 | 17.2 | 12 | > 10 | – | – | –
COC(=O)Cn1[se]c2ccccc2c1=O | > 10 | 0 | 0 | > 10 | – | – | –
CC(C)C[C@H](NC(=O)[C@H](CCCCN)NC(=O)[C@H](C)NC(=O)CCOCCOCCNC(=O)c1ccc(-n2[se]c3ccccc3c2=O)cc1)C(=O)O | > 10 | 0 | 25 | > 10 | – | – | –
CC(C)C[C@@H](NC(=O)[C@@H](CCCCN)NC(=O)[C@@H](C)NC(=O)CNC(=O)CNC(=O)c1cccc(-n2sc3ccccc3c2=O)c1)C(=O)O | > 10 | 0 | 0 | > 10 | – | – | –
O=c1c2ccccc2[se]n1-c1ccccc1 [EBSELEN] | – | – | – | – | 0.05 | 2.9 | –
COC(=O)c1ccc(-n2sc3ccccc3c2=O)cc1 | > 10 | 22.8 | 66.5 | 3.8 | – | – | –
CC(C)C[C@@H](NC(=O)[C@@H](CCCCN)NC(=O)[C@@H](C)NC(=O)CNC(=O)CNC(=O)c1cccc2c(=O)n(-c3ccccc3)[se]c12)C(=O)O | > 10 | 0 | 0 | > 10 | – | – | –
COC(=O)c1ccc(-n2[se]c3ccccc3c2=O)cc1 | 3.16 | 79 | 38.6 | 13 | – | – | –
CC(C)C[C@@H](NC(=O)[C@@H](CCCCN)NC(=O)[C@@H](C)NC(=O)CNC(=O)CNC(=O)c1ccc(-n2[se]c3ccccc3c2=O)cc1)C(=O)O | > 10 | 0 | 44.1 | > 10 | – | – | –
CC(C)C[C@@H](NC(=O)[C@@H](CCCCN)NC(=O)[C@@H](C)NC(=O)CNC(=O)CNC(=O)Cn1[se]c2ccccc2c1=O)C(=O)O | > 10 | 1.7 | 34.4 | > 10 | – | – | –
COC(=O)c1cccc(-n2sc3ccccc3c2=O)c1 | > 10 | 1.7 | 8.8 | > 10 | – | – | –
COC(=O)c1cccc2c(=O)n(-c3ccccc3)sc12 | > 10 | 18 | 52.5 | 10 | – | – | –
CC(C)C[C@@H](NC(=O)[C@@H](CCCCN)NC(=O)[C@@H](C)NC(=O)CNC(=O)CNC(=O)c1cccc2c(=O)n(-c3ccccc3)sc12)C(=O)O | > 10 | 0 | 0 | > 10 | – | – | –
CC(C)C[C@@H](NC(=O)[C@@H](CCCCN)NC(=O)[C@@H](C)NC(=O)CNC(=O)CNC(=O)Cn1sc2ccccc2c1=O)C(=O)O | > 10 | 3.7 | 28 | > 10 | – | – | –
O=C(O)c1nn(Cc2ccc(Cl)cc2Cl)c2ccccc12 [LONIDAMINE] | – | – | – | – | – | – | 850
O=c1c2ccccc2sn1-c1ccccc1 | – | – | – | – | 2 | 0.03 | –
CC(C)C[C@@H](NC(=O)[C@@H](CCCCN)NC(=O)[C@@H](C)NC(=O)CNC(=O)CNC(=O)c1ccc(-n2sc3ccccc3c2=O)cc1)C(=O)O | > 10 | 10.4 | 26.4 | > 10 | – | – | –
